Measured values published in article PMC2195906 (The Journal of Experimental Medicine, 2001).
“Also recorded” adds a separate entry of the source.

Tests used:
[1] = tested on: purified mitochondria (respiratory control); assay: Respiratory control; format: biochemical, mouse; settings: 1 μM Vpr-derived peptides, 10 min
Summary of the method: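 Clark-electrode oxygraphy at 37°C in 0.3 M mannitol, 10 mM KCl, 5 mM MgCl2, 1 mg/ml BSA, 10 mM KH2PO4, pH 7.4. Purified mitochondria were pretreated 10 min with 1 μM peptide; succinate oxidation was followed with sequential ADP, oligomycin and CCCP additions. Mean of three determinations.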

PTPC = settings: cited from earlier work
recombinant Bcl-2 = assay: Plasmon resonance: interaction with recombinant Bcl-2; format: binding, human; settings: surface plasmon resonance, control experiments
[2] = Pore-opening assay: plain liposomes; format: biochemical; settings: 4-MUP loaded, data not shown
Summary of the method: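 Liposomes sonicated on ice with 1 mM 4-MUP and 10 mM KCl, then freed of unencapsulated probe on Sephadex G-25. Diluted in 10 mM Hepes, 125 mM saccharose pH 7.4 and exposed to inducers for 1 h at RT; inhibitors were added 30 min earlier. Alkaline phosphatase with 0.5 mM MgCl2 was added for 15 min at 37°C and stopped with EDTA buffer at pH 10. 4-MU fluorescence (360/450 nm) was expressed as % of the atractyloside response after subtracting untreated liposomes.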

[3] = Planar lipid bilayers, single channel level, Vpr52-96 without ANT; format: biochemical; settings: <1 nM Vpr52-96
Summary of the method: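 Solvent-free planar bilayers formed by monolayer apposition on a 125-μm Teflon aperture, or by tip-dip on patch pipettes. Recording was in symmetric 100 mM KCl, 2 mM MgCl2, 10 mM Hepes pH 7.4, with Ag/AgCl electrodes under applied voltage. Bare membranes were first checked for electrical silence; peptide was added to the aqueous subphase after bilayer formation. Single-channel current traces show the most frequent events.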

ANT [4] = molecular target: T1, ANT (Rattus norvegicus, UniProt Q05962); assay: Plasmon resonance; format: binding
T1 sequence (Q05962 1-298): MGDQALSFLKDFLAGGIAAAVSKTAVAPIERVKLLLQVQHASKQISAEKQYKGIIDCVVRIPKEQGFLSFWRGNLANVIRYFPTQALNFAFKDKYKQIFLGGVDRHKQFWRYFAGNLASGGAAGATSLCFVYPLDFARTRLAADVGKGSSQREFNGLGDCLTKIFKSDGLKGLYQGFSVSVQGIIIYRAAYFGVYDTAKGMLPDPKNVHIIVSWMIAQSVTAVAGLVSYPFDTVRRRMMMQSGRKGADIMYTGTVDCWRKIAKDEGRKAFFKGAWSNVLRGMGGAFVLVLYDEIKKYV

[5] = tested on: purified mitochondria, inner membrane; assay: Respirometry: NADH-dependent oxygen consumption; format: biochemical, mouse
Summary of the method: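 Oxygen uptake was recorded by Clark electrode at 37°C (mannitol/KCl/MgCl2/BSA/KH2PO4 medium, pH 7.4) after 2 mM NADH and 1 μM peptide, with rotenone added to test sensitivity; rates are in nmol O2/min/mg protein. For inhibitor tests, mitochondria were pretreated 10 min with 0.8 μM Bcl-2 or 10 μM BA before succinate plus CCCP or NADH. In the kinetics, 15 μM cytochrome c oxidation was followed in parallel, with 100% set by 2.5 mM laurylmaltoside.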

[6] = tested on: purified mitochondria (respiratory chain); assay: Polarography: succinate oxidation of purified mitochondria; format: biochemical, mouse; settings: 1 μM Vpr52-96, 10 min pretreatment; Fig. 4 A
Summary of the method: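 Mouse liver mitochondria, pretreated 10 min with test peptide or untreated, held at 37°C in a Clark-electrode cell. Medium: 0.3 M mannitol, 10 mM KCl, 5 mM MgCl2, 1 mg/ml BSA, 10 mM KH2PO4, pH 7.4. Oxygen consumption traced on succinate with sequential ADP, oligomycin and CCCP additions.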

[7] = tested on: purified mitochondria (cytochrome c release); assay: Cytochrome c release immunodetected in supernatant of mitochondria; format: biochemical, mouse; settings: 1 μM Vpr52-96; immunoblot; Fig. 5 C
Summary of the method: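 Mouse liver mitochondria treated with test peptide over a time course. Supernatants cleared by two spins (6,800 g 15 min; 20,000 g 1 h; both 4°C), stored at −80°C, and cytochrome c immunodetected with a mouse monoclonal antibody. In parallel, ΔΨm loss scored by flow cytometry with JC-1 as percent low-ΔΨm mitochondria.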

ANT proteoliposomes [8] = assay: Pore-opening assay: 4-MUP release from ANT proteoliposomes; format: biochemical, rat; settings: peptides 1 μM, 60 min, Atr 200 μM = 100%, Fig. 2 C
Summary of the method: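 ANT purified from rat heart mitochondria, reconstituted into PC/cardiolipin liposomes, sonicated on ice with 1 mM 4-MUP/10 mM KCl, gel-filtered. Diluted in 10 mM Hepes, 125 mM saccharose pH 7.4, peptide 1 h RT; inhibitors added 30 min earlier. Alkaline phosphatase (0.5 mM MgCl2) 15 min 37°C, stopped at pH 10. 4-MU fluorescence 360/450 nm. Release = % of atractyloside response after untreated background subtraction; n = 3, SD.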

ANT [9] = molecular target: T1, ANT; assay: Planar lipid bilayers, single channel level, Vpr52-96 plus ANT; format: biochemical; settings: Vpr52-96 plus ANT 0.4:1 nM, +115 mV; tip-dip technique
Summary of the method: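 Rat heart mitochondrial ANT, purified via subtilisin treatment, Triton X-100 solubilization, hydroxyapatite and SP column (0–1 M NaCl). Proteins held 30 min RT with 1 mM CaCl2, 40 μM atractyloside or control electrolyte, mixed with dried lipid (60 μg protein/mg lipid), detergent removed by beads. Tip-dip bilayers, symmetric 100 mM KCl, 2 mM MgCl2, 10 mM Hepes pH 7.4.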

isolated mitochondria = assay: Ultrastructure: swelling of isolated mitochondria; format: biochemical, mouse; settings: for swollen mitochondria: control <5%
recombinant VDAC = assay: Plasmon resonance: binding to recombinant VDAC; settings: control experiments, VDAC concentrations up to 10 μM
ANT proteoliposomes [10] = assay: Binding of FITC-labeled Vpr52-96 to ANT proteoliposomes; parameters: species or system rat; settings: FITC-labeled Vpr52-96, 30 min; Fig. 2 A; n = 3
Summary of the method: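 ANT was purified from rat heart mitochondria (Triton X-100 extraction, hydroxyapatite, then cation-exchange with a 0–1 M NaCl gradient) and reconstituted at 0.1 mg/ml into phosphatidylcholine/cardiolipin liposomes, then dialysed overnight at 4°C. Proteoliposomes were exposed 30 min to FITC-peptide in 125 mM sucrose/10 mM Hepes pH 7.4, ultracentrifuged (290,000 g, 45 min, 10°C) and read by flow cytometry. Inhibitors were preincubated and washed out; mean ± SD, n = 3.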

[11] = tested on: purified mitochondria, outer membrane; assay: Cytochrome c oxidation; format: biochemical, mouse; settings: 15 μM cytochrome c; 100% by 2.5 mM laurylmaltoside; Fig. 5 B
Summary of the method: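 Mouse liver mitochondria exposed to test peptide, followed over time. Outer-membrane permeability read as spectrophotometric/spectrofluorometric oxidation of added reduced cytochrome c (15 μM) by cytochrome c oxidase. Maximal (100%) oxidation set by 2.5 mM laurylmaltoside; signal expressed as a percentage of this. Inner-membrane NADH oxidation (2 mM, oxygen consumption) tracked in parallel.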

| Molecule | effect on RC (in words) [1] | action on PTPC and mitochondrial hallmarks of apoptosis (PTPC) | interaction with recombinant Bcl-2 (recombinant Bcl-2) | effect on plain liposomes [2] | channel formation at low doses without ANT [3] | sensorgram: increase of binding as a function of time (ANT [4]; plasmon resonance, association and dissociation phase, Fig. 1 A) | binding affinity for ANT (in words) (ANT [4]; surface plasmon resonance, purified detergent-solubilized ANT) | NADH-dependent oxygen consumption (IM permeabilization to NADH) ([5]; 1 μM Vpr52-96, 2 mM NADH, Fig. 5 A) | time of maximal NADH oxidation after addition ([5]; Vpr52-96, 2 mM NADH, Fig. 5 B) [min] | effect on respiration (succinate oxidation) [6] | order of ΔΨm loss, inner MMP and cytochrome c release [7] | permeabilization of ANT proteoliposomes (ANT proteoliposomes [8]) | channel conductance, Vpr52-96 plus ANT (ANT [9]) [pS] | swollen mitochondria (isolated mitochondria; 5 min after 3 μM Vpr52-96, X ± SEM, n = 3) [%] | swollen mitochondria (isolated mitochondria; 15 min after 3 μM Vpr52-96) [%] | ultrastructural effect (in words) (isolated mitochondria; Vpr52-96-treated mitochondria, Fig. 6 C) | specific binding to VDAC (recombinant VDAC) | binding to ANT liposomes compared with protein-free liposomes (ANT proteoliposomes [10]) | access of cytochrome c to cytochrome c oxidase [11] |
| --- | --- | --- | --- | --- | --- | --- | --- | --- | --- | --- | --- | --- | --- | --- | --- | --- | --- | --- | --- |
| Vpr1-96: entire (full-length) Vpr protein | also reduced the RC values | act on the PTPC to induce all mitochondrial hallmarks of apoptosis, including ΔΨm loss and the release of cytochrome c and apoptosis-inducing factor (AIF) |  |  |  |  |  |  |  |  |  |  |  |  |  |  |  |  |  |
| Vpr53-96: printed once; probably Vpr52-96 |  |  | found not to interact with recombinant Bcl-2 |  |  |  |  |  |  |  |  |  |  |  |  |  |  |  |  |
| CC[C@H](C)[C@H](NC(=O)CNC(=O)[C@@H](NC(=O)[C@H](CCCNC(=N)N)NC(=O)[C@H](CO)NC(=O)[C@H](Cc1c[nH]cn1)NC(=O)[C@H](CCCNC(=N)N)NC(=O)[C@H](CS)NC(=O)CNC(=O)[C@@H](NC(=O)[C@H](CCCNC(=N)N)NC(=O)[C@H](Cc1ccccc1)NC(=O)[C@H](Cc1c[nH]cn1)NC(=O)[C@@H](NC(=O)[C@H](Cc1ccccc1)NC(=O)[C@H](CC(C)C)NC(=O)[C@H](CC(C)C)NC(=O)[C@H](CCC(N)=O)NC(=O)[C@H](CCC(N)=O)NC(=O)[C@H](CC(C)C)NC(=O)[C@@H](NC(=O)[C@H](CCCNC(=N)N)NC(=O)[C@@H](NC(=O)[C@H](CC(C)C)NC(=O)[C@H](C)NC(=O)[C@H](CCC(=O)O)NC(=O)[C@@H](NC(=O)CNC(=O)[C@@H](NC(=O)[C@H](Cc1c[nH]c2ccccc12)NC(=O)[C@@H](NC(=O)[C@@H](N)CC(=O)O)[C@@H](C)O)[C@@H](C)O)C(C)C)[C@@H](C)CC)[C@@H](C)CC)[C@@H](C)CC)[C@@H](C)CC)[C@@H](C)CC)C(=O)N[C@H](C(=O)N[C@@H](CCC(N)=O)C(=O)N[C@@H](CCC(N)=O)C(=O)N[C@@H](CCCNC(=N)N)C(=O)N[C@@H](CCCNC(=N)N)C(=O)N[C@H](C(=O)N[C@@H](CCCNC(=N)N)C(=O)N[C@@H](CC(N)=O)C(=O)NCC(=O)N[C@@H](C)C(=O)N[C@@H](CO)C(=O)N[C@@H](CCCCN)C(=O)N[C@@H](CO)C(=O)O)[C@@H](C)O)[C@@H](C)CC [Vpr52-96] | gross deficiency in respiratory control |  |  | had no effect on plain liposomes | incapable of forming channels | exhibits an increase of binding as a function of time and a positive signal at the start of the dissociation phase (off) | affinity in the nanomolar range | prompted a significant, NADH-stimulated oxygen consumption | 10 | increased succinate oxidation preceding ADP addition and abolished both the inhibitory effect of oligomycin (a specific ATPase inhibitor) and the stimulatory effect of uncoupling by the protonophore CCCP; also recorded: not associated with a significant decrease of the oxidation rate; also recorded: adding cytochrome c to Vpr52-96–treated mitochondria oxidizing succinate did not stimulate the rate of oxygen uptake | the ΔΨm loss occurred before cytochrome c release can be detected by immunoblot; also recorded: causes inner MMP well before OM becomes permeable to cytochrome c | caused permeabilization of ANT proteoliposomes | 190 ± 2 | 82 ± 4 | 99 ± 1 | exhibited matrix swelling before OM rupture became apparent | no specific binding | greatly facilitated in liposomes in which ANT has been reconstituted compared with protein-free liposomes | only induced a marginal access of cytochrome c to cytochrome c oxidase |
